Converted amounts (≈) assume the structure as drawn.
Legend:
Staphylococcus aureus = test: Antibacterial activity against Staphylococcus aureus after 18 to 22 hrs by broth microdilution method; assay type: functional
Summary of the method: (§1)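 Broth microdilution per NCCLS in Mueller-Hinton II broth; isolates subcultured for purity. Compounds dissolved in DMSO, serial dilutions 256 to 0.5 µg/mL; inoculum 10^5/mL. Controls: organism without compound, medium only. Incubation 18 to 22 h at 35 °C. MIC is the lowest concentration giving complete growth inhibition, read by unaided eye.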

Staphylococcus warneri = test: Antibacterial activity against Staphylococcus warneri after 18 to 22 hrs by broth microdilution method; assay type: functional; summary of the method: as §1
Enterococcus faecalis = test: Antibacterial activity against […] faecalis after 18 to 22 hrs by broth microdilution method; assay type: functional; summary of the method: as §1
[1] = system: Staphylococcus haemolyticus; test: Antibacterial activity against Staphylococcus haemolyticus after 18 to 22 hrs by broth microdilution method; assay type: functional; summary of the method: as §1
Escherichia coli = test: Antibacterial activity against Escherichia coli at after 18 to 22 hrs by broth microdilution method; assay type: functional; summary of the method: as §1
Proteus mirabilis = test: Antibacterial activity against Proteus mirabilis after 18 to 22 hrs by broth microdilution method; assay type: functional; summary of the method: as §1
Enterobacter sp. = test: Antibacterial activity against Enterobacter sp. after 18 to 22 hrs by broth microdilution method; assay type: functional; summary of the method: as §1
Klebsiella oxytoca = test: Antibacterial activity against Klebsiella oxytoca after 18 to 22 hrs by broth microdilution method; assay type: functional; summary of the method: as §1
Candida albicans = test: Antifungal activity against Candida albicans clinical isolate after 24 hrs by sabouraud dextrose broth based microdilution method; assay type: functional
Summary of the method: (§2)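 Clinical isolates identified by conventional methods and subcultured for purity. Broth microdilution per NCCLS in Sabouraud dextrose broth; compounds dissolved in DMSO and serially diluted; inoculum 10^3/mL. Controls: fungi without compound, medium only. Incubated 24 h at 37 °C. MIC is the lowest concentration with complete growth inhibition by unaided eye. Values are geometric means over isolates per species.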

Nakaseomyces glabratus = test: Antifungal activity against Candida glabrata clinical isolate after 24 hrs by sabouraud dextrose broth based microdilution method; assay type: functional; summary of the method: as §2
Candida tropicalis = test: Antifungal activity against Candida tropicalis clinical isolate after 24 hrs by sabouraud dextrose broth based microdilution method; assay type: functional; summary of the method: as §2
Pichia kudriavzevii = test: Antifungal activity against Candida krusei clinical isolate after 24 hrs by sabouraud dextrose broth based microdilution method; assay type: functional; summary of the method: as §2
Candida parapsilosis = test: Antifungal activity against Candida parapsilosis clinical isolate after 24 hrs by sabouraud dextrose broth based microdilution method; assay type: functional; conditions: Lodderomyces parapsilosis; summary of the method: as §2
[Candida] sake = Antifungal activity against Candida sake clinical isolate after 24 hrs by sabouraud dextrose broth based microdilution method; assay type: functional; conditions: Fermentozyma sake; summary of the method: as §2
[2] = Cytotoxicity against human Hep2 cells assessed as cell survival at 100 ug/ml after 24 hrs by trypan blue exclusion test (reference value: 87 to 94%); assay type: cell-based, HEp-2; conditions: read-out: Survival
[3] = Cytotoxicity against human Hep2 cells assessed as cell survival at 50 ug/ml after 24 hrs by trypan blue exclusion test (reference value: 87 to 94%); assay type: cell-based, HEp-2; conditions: read-out: Survival
[4] = Cytotoxicity against human Hep2 cells assessed as cell survival at 5 ug/ml after 24 hrs by trypan blue exclusion test (reference value: 87 to 94%); assay type: cell-based, HEp-2; conditions: read-out: Survival
[5] = Cytotoxicity against human Hep2 cells assessed as cell survival at 0.5 ug/ml after 24 hrs by trypan blue exclusion test (reference value: 87 to 94%); assay type: cell-based, HEp-2; conditions: read-out: Survival
[6] = Cytotoxicity against human Hep2 cells assessed as cell survival at 0.05 ug/ml after 24 hrs by trypan blue exclusion test (reference value: 87 to 94%); assay type: cell-based, HEp-2; conditions: read-out: Survival
[7] = Cytotoxicity against human Hep2 cells assessed as cell survival after 24 hrs by trypan blue exclusion method; assay type: cell-based, HEp-2
Summary of the method: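 Hep2 cells grown in DMEM with 10% FBS and 1% streptomycin-penicillin at 37 °C, 5% CO2, used at 60-70% confluency. Seeded at 1 x 10^5/mL and exposed 24 h to five concentrations (0.05-100 µg/mL), DMSO ≤0.5%. Controls: medium alone, DMSO, 1 mM nitroprusside. Cells scraped, recovered 30 min, stained 1:1 with 0.4% Trypan blue, counted by two operators. Means of ≥3 independent experiments.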

[8] = Selectivity index, ratio of CC50 for human Hep2 cells to MIC for Candida glabrata; design: species or system HEp-2
Summary of the method: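 Ratio of CC50 from the 24 h Trypan blue assay on Hep2 cells to the MIC against C. glabrata from the 24 h, 37 °C Sabouraud broth microdilution.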

Row | SMILES | MIC (Staphylococcus aureus) | MIC (Staphylococcus warneri) | MIC (Enterococcus faecalis) | MIC [1] | MIC (Escherichia coli) | MIC (Proteus mirabilis) | MIC (Enterobacter sp.) | MIC (Klebsiella oxytoca) | MIC (Candida albicans) | MIC (Nakaseomyces glabratus) | MIC (Candida tropicalis) | MIC (Pichia kudriavzevii) | MIC (Candida parapsilosis) | MIC ([Candida] sake) | viability at 24 h, 100 ug/ml [2] | viability at 24 h, 50 ug/ml [3] | viability at 24 h, 5 ug/ml [4] | viability at 24 h, 0.5 ug/ml [5] | viability at 24 h, 0.05 ug/ml [6] | CC50 at 24 h [7] | also measured
1 | CCCCC/C(C)=N/N=C1\SCC(=O)N1Cc1ccc([N+](=O)[O-])cc1 | > 256 µg/mL | > 256 µg/mL | > 256 µg/mL | > 256 µg/mL | > 256 µg/mL | > 256 µg/mL | > 256 µg/mL | > 256 µg/mL | 4 µg/mL (≈ 11 µM) | 1 µg/mL (≈ 2.76 µM) | 64 µg/mL (≈ 177 µM) | 2 µg/mL (≈ 5.52 µM) | 2 µg/mL (≈ 5.52 µM) | 2 µg/mL (≈ 5.52 µM) | 0% | 0% | 87% | 93.5% | 95.4% | 35 µg/mL (≈ 96.6 µM) | –
2 | C/C(CC(C)C)=N\N=C1/SCC(=O)N1Cc1cccc2ccccc12 | > 256 µg/mL | > 256 µg/mL | > 256 µg/mL | > 256 µg/mL | > 256 µg/mL | > 256 µg/mL | > 256 µg/mL | > 256 µg/mL | 4 µg/mL (≈ 11.3 µM) | 1 µg/mL (≈ 2.83 µM) | 64 µg/mL (≈ 181 µM) | 2 µg/mL (≈ 5.66 µM) | 2 µg/mL (≈ 5.66 µM) | 4 µg/mL (≈ 11.3 µM) | 46% | 73.6% | 87.5% | 91% | 93.2% | 95 µg/mL (≈ 269 µM) | Selectivity Index [8]: 95
3 | CC(C)=N/N=C1\SCC(=O)N1CN1C(=O)c2ccccc2C1=O | > 256 µg/mL | > 256 µg/mL | > 256 µg/mL | > 256 µg/mL | > 256 µg/mL | > 256 µg/mL | > 256 µg/mL | > 256 µg/mL | 4 µg/mL (≈ 12.1 µM) | 1 µg/mL (≈ 3.03 µM) | 1 µg/mL (≈ 3.03 µM) | 2 µg/mL (≈ 6.05 µM) | 2 µg/mL (≈ 6.05 µM) | 2 µg/mL (≈ 6.05 µM) | 0% | 0% | 61% | 73% | 86% | 22 µg/mL (≈ 66.6 µM) | –
4 | C/C(CC(C)C)=N\N=C1/SCC(=O)N1CN1C(=O)c2ccccc2C1=O | > 256 µg/mL | > 256 µg/mL | > 256 µg/mL | > 256 µg/mL | > 256 µg/mL | > 256 µg/mL | > 256 µg/mL | > 256 µg/mL | 2 µg/mL (≈ 5.37 µM) | 1 µg/mL (≈ 2.68 µM) | 64 µg/mL (≈ 172 µM) | 2 µg/mL (≈ 5.37 µM) | 2 µg/mL (≈ 5.37 µM) | 2 µg/mL (≈ 5.37 µM) | 47% | 79% | 90% | 92.8% | 94% | 99 µg/mL (≈ 266 µM) | Selectivity Index [8]: 99
5 | C/C(CC(C)C)=N\N=C1/SCC(=O)N1Cc1ccc([N+](=O)[O-])cc1 | > 256 µg/mL | > 256 µg/mL | > 256 µg/mL | > 256 µg/mL | > 256 µg/mL | > 256 µg/mL | > 256 µg/mL | > 256 µg/mL | 1 µg/mL (≈ 2.87 µM) | 1 µg/mL (≈ 2.87 µM) | 32 µg/mL (≈ 91.8 µM) | 2 µg/mL (≈ 5.74 µM) | 2 µg/mL (≈ 5.74 µM) | 4 µg/mL (≈ 11.5 µM) | 0% | 0% | 82% | 92.5% | 93% | 32 µg/mL (≈ 91.8 µM) | –
6 | O=C1CS/C(=N\N=C2CCCC2)N1Cc1ccc([N+](=O)[O-])cc1 | > 256 µg/mL | > 256 µg/mL | > 256 µg/mL | > 256 µg/mL | > 256 µg/mL | > 256 µg/mL | > 256 µg/mL | > 256 µg/mL | 2 µg/mL (≈ 6.02 µM) | 16 µg/mL (≈ 48.1 µM) | 1 µg/mL (≈ 3.01 µM) | 8 µg/mL (≈ 24.1 µM) | 16 µg/mL (≈ 48.1 µM) | 16 µg/mL (≈ 48.1 µM) | 0% | 0% | 51% | 88% | 95% | 28 µg/mL (≈ 84.2 µM) | –
7 | CCCC/C(CC)=N/N=C1\SCC(=O)N1Cc1cccc2ccccc12 | > 256 µg/mL | > 256 µg/mL | > 256 µg/mL | > 256 µg/mL | > 256 µg/mL | > 256 µg/mL | > 256 µg/mL | > 256 µg/mL | 2 µg/mL (≈ 5.44 µM) | 8 µg/mL (≈ 21.8 µM) | 2 µg/mL (≈ 5.44 µM) | 16 µg/mL (≈ 43.5 µM) | 16 µg/mL (≈ 43.5 µM) | 2 µg/mL (≈ 5.44 µM) | – | – | – | – | – | – | –
8 | CC1CCCC/C1=N\N=C1/SCC(=O)N1Cc1cccc2ccccc12 (stereo unspecified) | > 256 µg/mL | > 256 µg/mL | > 256 µg/mL | > 256 µg/mL | > 256 µg/mL | > 256 µg/mL | > 256 µg/mL | > 256 µg/mL | 4 µg/mL (≈ 10.9 µM) | 8 µg/mL (≈ 21.9 µM) | 4 µg/mL (≈ 10.9 µM) | 16 µg/mL (≈ 43.8 µM) | 16 µg/mL (≈ 43.8 µM) | 2 µg/mL (≈ 5.47 µM) | – | – | – | – | – | – | –
9 | CC/C(C)=N/N=C1\SCC(=O)N1Cc1cccc2ccccc12 | > 256 µg/mL | > 256 µg/mL | > 256 µg/mL | > 256 µg/mL | > 256 µg/mL | > 256 µg/mL | > 256 µg/mL | > 256 µg/mL | 2 µg/mL (≈ 6.15 µM) | 2 µg/mL (≈ 6.15 µM) | 128 µg/mL (≈ 393 µM) | 2 µg/mL (≈ 6.15 µM) | 2 µg/mL (≈ 6.15 µM) | 2 µg/mL (≈ 6.15 µM) | – | – | – | – | – | – | –
10 | CC1CCC/C1=N\N=C1/SCC(=O)N1Cc1cccc2ccccc12 (stereo unspecified) | > 256 µg/mL | > 256 µg/mL | > 256 µg/mL | > 256 µg/mL | > 256 µg/mL | > 256 µg/mL | > 256 µg/mL | > 256 µg/mL | 4 µg/mL (≈ 11.4 µM) | 32 µg/mL (≈ 91 µM) | 2 µg/mL (≈ 5.69 µM) | 2 µg/mL (≈ 5.69 µM) | 8 µg/mL (≈ 22.8 µM) | 2 µg/mL (≈ 5.69 µM) | – | – | – | – | – | – | –
11 | O=C1c2ccccc2C(=O)N1CN1C(=O)CS/C1=N\N=C\c1ccc2c(c1)OCO2 | > 256 µg/mL | > 256 µg/mL | > 256 µg/mL | > 256 µg/mL | > 256 µg/mL | > 256 µg/mL | > 256 µg/mL | > 256 µg/mL | 8 µg/mL (≈ 18.9 µM) | 8 µg/mL (≈ 18.9 µM) | 8 µg/mL (≈ 18.9 µM) | 32 µg/mL (≈ 75.8 µM) | 128 µg/mL (≈ 303 µM) | 128 µg/mL (≈ 303 µM) | – | – | – | – | – | – | –
12 | CCCCC/C(C)=N/N=C1\SCC(=O)N1CN1C(=O)c2ccccc2C1=O | > 256 µg/mL | > 256 µg/mL | > 256 µg/mL | > 256 µg/mL | > 256 µg/mL | > 256 µg/mL | > 256 µg/mL | > 256 µg/mL | 4 µg/mL (≈ 10.3 µM) | 8 µg/mL (≈ 20.7 µM) | 128 µg/mL (≈ 331 µM) | 2 µg/mL (≈ 5.17 µM) | 2 µg/mL (≈ 5.17 µM) | 2 µg/mL (≈ 5.17 µM) | – | – | – | – | – | – | –

Source: ChEMBL document CHEMBL3739379, “Anti-Candida activity and cytotoxicity of a large library of new N-substituted-1,3-thiazolidin-4-one derivatives” (Eur J Med Chem, 2016)
